Among the data in ChEMBL document CHEMBL4706514, “PSNCBAM-1 analogs: Structural evolutions and allosteric properties at cannabinoid CB1 receptor” (Eur J Med Chem, 2020) are Displacement and Activity values, retold here.

Test [1] has as its target Cannabinoid receptor 2 (Homo sapiens) (UniProt P34972). The test is described as follows: Binding affinity to human CB2 receptor expressed in CHO cell membranes assessed as displacement of [3H]CP55940 from the receptor > 1 uM after 60 mins by liquid scintillation spectrometric method. The settings on record: Cell membrane, dose microM >1, time 60.0 min.
The target in test [2] is Cannabinoid receptor 1 (Homo sapiens) (UniProt P21554). The test is described as follows: Inverse agonist activity at human CB1 receptor expressed in CHO cell membranes assessed as decrease in cellular response >1 uM after 90 mins by [35S]-GTPgammaS binding based liquid scintillation spectrometric method. Type of test: functional. The settings on record: Cell membrane, dose microM >1, time 90.0 min. Also noted: scale not given: the % may be the effect or the level left. In a few lines:
(§1)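 Compound alone, 1 nM to 10 µM (from 10.00 mM DMSO stocks; 0.1% DMSO per tube), incubated 90 min at 30 °C with hCB1-CHO membranes (50.0 µg protein/tube). Buffer: 50 mM Tris, 10 mM MgCl2, 100 mM NaCl, 0.2 mM EDTA, 1 mM DTT, pH 7.4, with [35S]GTPγS 0.1 nM and GDP 30 µM. Read by filtration and scintillation counting. Response expressed as % change from vehicle basal stimulation. Six independent experiments, each in duplicate.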

The target is the same in test [3]. Briefly: Inverse agonist activity at human CB1 receptor expressed in CHO cell membranes assessed as decrease in cellular response up to 1 uM after 90 mins by [35S]-GTPgammaS binding based liquid scintillation spectrometric method. Type of test: functional. To be noted: Cell membrane, dose microM <=1, time 90.0 min. In a few lines:
as §1

Test [4] shares this target. The test is described as follows: Positive allosteric modulation of human CB1 receptor expressed in CHO cell membranes assessed as increase in binding [3H]CP55940 to the receptor at 1 uM after 60 mins by liquid scintillation spectrometric method relative to control. The settings on record: Cell membrane. In a few lines:
(§2)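 Membranes from CHO cells stably expressing human CB1 (50.0 µg protein/tube) incubated 60 min at 37 °C with [3H]CP55940 0.700 nM and compound 1 nM to 10 µM (from 10.00 mM DMSO stocks; 0.1% DMSO). Ended with ice-cold Tris buffer and vacuum filtration, six washes. Filters oven-dried, then scintillation counted. Six independent experiments in duplicate; one-sample t-test against zero.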

The target is the same in test [5]. The test is described as follows: Negative allosteric modulation of human CB1 receptor expressed in CHO cell membranes assessed as decrease in CP55940-induced agonist activity at 1 uM after 90 mins by [35S]-GTPgammaS binding based liquid scintillation spectrometric method relative to control. In kind it is functional. Also noted: scale not given: the % may be the effect or the level left. The settings on record: Cell membrane. In a few lines: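 Test compound held fixed at 1 µM (from 10.00 mM DMSO stock) against CP55940 0.1 nM to 1 µM. Incubated with hCB1-CHO membranes (50.0 µg protein/tube, 0.1% DMSO) for 90 min at 30 °C, with [35S]GTPγS 0.1 nM and GDP 30 µM in Tris/MgCl2/NaCl/EDTA/DTT buffer, pH 7.4. Bound label filtered and counted. Data taken as % change over vehicle basal; mean of six experiments in duplicate.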

For test [6] the target is unchanged. Briefly: Positive allosteric modulation of human CB1 receptor expressed in CHO cell membranes assessed as increase in binding [3H]CP55940 to the receptor after 60 mins by liquid scintillation spectrometric method. To be noted: Cell membrane, filed as positive allosteric modulator, dose 1-10000 nM. An outline of the steps: as §2
Test [7] addresses Cannabinoid receptor 2 (Homo sapiens) (UniProt P34972). Briefly: Positive allosteric modulation of human CB2 receptor expressed in CHO cell membranes assessed as increase in binding [3H]CP55940 to the receptor at 0.001 to 10 uM after 60 mins by liquid scintillation spectrometric method. The settings on record: Cell membrane, dose 0.001-10 µM. An outline of the steps: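 Human CB2 stably expressed in CHO cells; membranes at 50.0 µg protein/tube with [3H]CP55940 0.700 nM and compound 1 nM to 10 µM (0.1% DMSO). Incubated 60 min at 37 °C, then filtered under vacuum with ice-cold Tris buffer and scintillation counted. Six independent experiments, each in duplicate.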

Test [8] deals with Cannabinoid receptor 1 (Homo sapiens) (UniProt P21554). Briefly: Positive allosteric modulation of human CB1 receptor expressed in CHO cell membranes assessed as increase in binding [3H]CP55940 to the receptor up to 10 uM after 60 mins by liquid scintillation spectrometric method relative to control. The settings on record: Cell membrane, filed as positive allosteric modulator, dose microM <=10, time 60.0 min. An outline of the steps:
as §2

Test [9] shares this target. The test is described as follows: Negative allosteric modulation of human CB1 receptor expressed in CHO cell membranes assessed as decrease in CP55940-induced agonist activity at 100 nM after 90 mins by [35S]-GTPgammaS binding based liquid scintillation spectrometric method. Type of test: functional. The settings on record: Cell membrane, filed as negative allosteric modulator.

The target is the same in test [10]. Briefly: Inverse agonist activity at human CB1 receptor expressed in CHO cell membranes assessed as decrease in cellular response at 0.001 to 10 uM after 90 mins by [35S]-GTPgammaS binding based liquid scintillation spectrometric method relative to control. In kind it is functional. The arrangement: scale not given: the % may be the effect or the level left. The settings on record: Cell membrane, dose 0.001-10 µM. In a few lines:
as §1

Test [11] has the same target. The test is described as follows: Inverse agonist activity at human CB1 receptor expressed in CHO cell membranes assessed as decrease in cellular response up to 10 uM after 90 mins by [35S]-GTPgammaS binding based liquid scintillation spectrometric method. Type of test: functional. The settings on record: Cell membrane, dose microM <=10, time 90.0 min. In a few lines:
as §1

For test [12] the target is unchanged. The test is described as follows: Positive allosteric modulation of human CB1 receptor expressed in CHO cell membranes assessed as increase in binding [3H]CP55940 to the receptor at 10 uM after 60 mins by liquid scintillation spectrometric method relative to control. The settings on record: Cell membrane. An outline of the steps: as §2

The source made the active and inactive calls. The calls are words filed in the database; no cut-off is given here.

Sequence of Cannabinoid receptor 1 (Homo sapiens) (P21554 whole entry): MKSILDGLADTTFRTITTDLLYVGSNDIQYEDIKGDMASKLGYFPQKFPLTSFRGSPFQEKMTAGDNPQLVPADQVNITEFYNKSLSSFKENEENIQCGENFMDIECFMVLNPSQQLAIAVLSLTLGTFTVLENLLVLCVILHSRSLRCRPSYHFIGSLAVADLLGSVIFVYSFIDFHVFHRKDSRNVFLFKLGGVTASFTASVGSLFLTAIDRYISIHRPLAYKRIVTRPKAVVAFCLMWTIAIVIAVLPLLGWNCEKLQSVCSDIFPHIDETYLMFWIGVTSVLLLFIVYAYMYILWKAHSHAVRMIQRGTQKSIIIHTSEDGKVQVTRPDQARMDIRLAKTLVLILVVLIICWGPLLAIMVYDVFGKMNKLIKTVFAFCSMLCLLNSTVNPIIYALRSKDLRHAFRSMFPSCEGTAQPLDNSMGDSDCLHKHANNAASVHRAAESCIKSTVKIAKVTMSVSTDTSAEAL
Sequence of Cannabinoid receptor 2 (Homo sapiens) (P34972 whole entry): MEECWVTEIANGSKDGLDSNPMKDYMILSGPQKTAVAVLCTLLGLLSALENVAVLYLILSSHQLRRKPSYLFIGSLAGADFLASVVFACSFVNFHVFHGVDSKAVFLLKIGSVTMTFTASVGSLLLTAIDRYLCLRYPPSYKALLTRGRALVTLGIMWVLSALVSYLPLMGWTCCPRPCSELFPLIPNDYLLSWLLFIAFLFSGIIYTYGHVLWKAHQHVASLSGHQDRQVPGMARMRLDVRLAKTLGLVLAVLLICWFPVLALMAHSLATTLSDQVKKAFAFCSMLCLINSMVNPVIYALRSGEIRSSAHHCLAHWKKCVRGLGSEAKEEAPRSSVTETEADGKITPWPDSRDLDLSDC

Turning to `O=C(Nc1ccc(Cl)cc1)Nc1cccc(-c2cccc(N3CCCCC3)c2)c1`, in test [1], the Displacement entry was “Active”. Also, the Activity turned out to be 30% in test [2], 40% in test [4] and 30% in [5]. Moreover, the result in test [3] was inactive.
In the case of `O=C(Nc1ccc(Cl)cc1)Nc1cccc(Nc2ccc(F)cc2)c1`, the Activity entry in test [6] was “Dose-dependent effect”; in test [2], 35%; in [8], 90%; in test [5] it was 30%. Moreover, the result in test [7] and in test [3] was inactive. The outcome in test [9] was Active.
On to `O=C(Nc1ccc(Cl)cc1)Nc1cccc(Nc2ccccn2)c1`, for which the Activity is 30% in [10], “Dose-dependent effect” in test [6] and 170% in [8].
Regarding `O=C(Nc1ccc(F)cc1)Nc1cccc(-c2cccc(N3CCCC3)c2)c1`, the Activity in test [10] (filed as inverse agonist) is 45%; in test [6] it was “Dose-dependent effect”; in test [8], 70%.
As to `O=C(Nc1ccc(Cl)cc1)Nc1cccc(Nc2cccc(N3CCCC3)n2)n1`, the values for the Activity result in test [6] and in test [8] were “Dose-dependent effect” and 60%, respectively. In addition, the result in [11] and in test [5] was inactive.
On to `O=C(Nc1ccc(Cl)cc1)Nc1cccc(Nc2cccc(N3CCCCC3)n2)n1`, for which the Activity result is “Dose-dependent effect” in [6] and 50% in test [8]. In addition, the result in test [11] and in test [5] was inactive.
Regarding `O=C(Nc1ccc(Cl)cc1)Nc1cccc(Nc2ccccc2)c1`, the Activity is 30% in test [10], “Dose-dependent effect” in test [6] and 90% in [8].
Regarding `O=C(CCc1ccc(Cl)cc1)Nc1cccc(-c2cccc(N3CCCC3)c2)c1`, the result in test [12] was inactive.
